Experimental data as given in ChEMBL document CHEMBL4043283, “Discovery and Preclinical Development of IIIM-290, an Orally Active Potent Cyclin-Dependent Kinase Inhibitor” (J Med Chem, 2018).

Experiments:
Caco-2 [1] = test: Growth inhibition of human Caco2 cells at 10 uM after 48 hrs by MTT assay relative to control; assay type: functional; conditions: Caco-2, 48 h, read-out: GI
Outline: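 Single-concentration primary screen at 10 μM by MTT assay. Cells were NCI-sourced cancer lines grown in appropriate medium at 37 °C, 95% humidity, 5% CO2. Growth inhibition is expressed relative to control.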

CDK9/cyclin T1 = CDK9/cyclin T1 (Homo sapiens, UniProt P50750); test: Inhibition of CDK9/cyclin T1 (unknown origin) using YSPTSPSYSPTSPSYSPTSPKKK as substrate after 30 mins in presence of [33P]-gamma-ATP by filter binding assay; assay type: protein-complex assay
Caco-2 [2] = test: Growth inhibition of human Caco2 cells after 48 hrs by MTT assay; assay type: functional; conditions: Caco-2, 48 h
Outline: (§1)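 Cancer cell lines sourced from the National Cancer Institute (USA). Cells kept in appropriate growth medium at 37 °C, 95% humidity, 5% CO2. Antiproliferation read by tetrazolium (MTT) assay. GI50 values were determined only for compounds selected after an initial single-concentration screen.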

CDK1/Cyclin E = CDK1/Cyclin E (Homo sapiens, UniProt P06493); test: Inhibition of CDK1/cyclin E (unknown origin) after 30 mins in presence of [33P]-gamma-ATP by filter binding assay; assay type: protein-complex assay
CDK3/Cyclin E = CDK3/Cyclin E (Homo sapiens, UniProt Q00526); test: Inhibition of CDK3/cyclin E (unknown origin) after 30 mins in presence of [33P]-gamma-ATP by filter binding assay; assay type: protein-complex assay
CDK6/cyclin D3 = CDK6/cyclin D3 (Homo sapiens, UniProt Q00534); test: Inhibition of CDK6/cyclin D3 (unknown origin) after 30 mins in presence of [33P]-gamma-ATP by filter binding assay; assay type: protein-complex assay
[3] = system: Tyrosine-protein kinase ABL1 (Homo sapiens), P00519 [E255K]; test: Inhibition of phosphorylated partial length human ABL1 E255K mutant expressed in mammalian expression system at 0.5 uM by KINOMEscan method relative to control
Outline: (§2)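 Competition binding screen (KINOMEscan) at 0.5 μM; primary binding read out as % of control, lower values indicating stronger interaction.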

[4] = molecular target: Cyclin-dependent kinase 4/cyclin D1 (Homo sapiens) (UniProt P11802+P24385); test: Inhibition of full length wild type human CDK4/cyclin D1 expressed in mammalian expression system at 0.5 uM by KINOMEscan method relative to control; outline: as §2
[5] = molecular target: Voltage-gated inwardly rectifying potassium channel KCNH2 (Homo sapiens, UniProt Q12809); test: Inhibition of [3H]-astemizole binding to human ERG expressed in HEK293 cell membranes by scintillation counting method
MDA-MB-231 = test: Growth inhibition of human MDA-MB-231 cells after 48 hrs by MTT assay; assay type: functional; conditions: MDA-MB-231, 48 h; outline: as §1
[6] = Growth inhibition of human HEK293 cells after 48 hrs by MTT assay; assay type: cell-based
HOP-92 = test: Growth inhibition of human HOP92 cells after 48 hrs by MTT assay; assay type: functional; conditions: HOP-92, 48 h; outline: as §1
MIA PaCa-2 [7] = test: Cell cycle arrest in human MIAPaCa2 cells assessed as accumulation at G1 phase at 1.5 uM after 24 hrs by propidium iodide staining-based flow cytometric method (reference value: 36%); assay type: functional
MIA PaCa-2 [8] = test: Induction of apoptosis in human MIAPaCa2 cells assessed as caspase-3 cleavage by Western blot method; assay type: functional, cell-based
Outline: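 Lysate protein quantified against a BSA standard; 70 μg resolved by SDS-PAGE, transferred to PVDF overnight at 4 °C, 30 V; blocked 1 h in 5% nonfat milk/TBST; primary antibodies 2–4 h, HRP anti-mouse secondary 1 h; ECL detection on X-ray film.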

[9] = Chemical stability of compound in phosphate buffered saline at pH 6.8 assessed as parent compound remaining at 120 ug/ml after 24 hrs by HPLC method; assay type: physicochemical; conditions: read-out: Stability
[10] = Metabolic stability in mouse plasma assessed as parent compound remaining after 8 hrs by HPLC method; assay type: ADME, cell-free; conditions: read-out: Stability
Cytochrome P450 2C19 = Cytochrome P450 2C19 (Homo sapiens, UniProt P33261); test: Inhibition of human CYP2C19 using fluorogenic substrate preincubated with co-factor for 10 mins followed by enzyme-substrate addition by fluorometric method; assay type: ADME
Outline: (§3)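 Cofactor plus test item or vehicle, in triplicate, preincubated 10 min at 37 °C; prewarmed enzyme–substrate mix added and incubated at 37 °C with shaking. Quench: acetonitrile (CYP2C19, CYP3A4) or 0.25 M Tris in 60% methanol (CYP2C9, CYP2D6). Metabolite fluorescence read; % inhibition computed against enzyme controls and enzyme-free blanks.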

Cytochrome P450 3A4 = Cytochrome P450 3A4 (Homo sapiens, UniProt P08684); test: Inhibition of human CYP3A4 using fluorogenic substrate preincubated with co-factor for 10 mins followed by enzyme-substrate addition by fluorometric method; assay type: ADME; outline: as §3
[11] = Half life in monkey hepatocytes at 3 uM after 180 mins by LC-MS/MS analysis; assay type: ADME, cell-based, Macaca mulatta, Hepatocyte; conditions: rhesus monkey
[12] = Half life in mouse liver S9 fraction preincubated for 5 mins followed by NADPH addition measured after 30 mins by LC-MS/MS analysis; assay type: ADME, tissue-based
Outline: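 Parent loss followed over time to give half-life, with NADPH as cofactor for microsomal phase I metabolism.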

[13] = Half life in human liver S9 fraction preincubated for 5 mins followed by NADPH addition measured after 30 mins by LC-MS/MS analysis; assay type: ADME, tissue-based
[14] = Cmax in BALB/c mouse at 10 mg/kg, po by LC-MS/MS analysis; assay type: ADME, organism-based; design: dose 10 mg/kg, route oral; conditions: in vivo
[15] = Volume of distribution in BALB/c mouse at 1 mg/kg, iv by LC-MS/MS analysis; assay type: ADME, organism-based; conditions: in vivo
[16] = Cmax in BALB/c mouse at 30 mg/kg, po by LC-MS/MS analysis; assay type: ADME, organism-based; design: dose 30 mg/kg, route oral; conditions: in vivo
[17] = Cmax in Sprague-Dawley rat at 30 mg/kg, po by LC-MS/MS analysis; assay type: ADME, organism-based; design: dose 30 mg/kg, route oral; conditions: in vivo
[18] = Pancreas to plasma partition coefficient, Kp of the compound in Sprague-Dawley rat at 30 mg/kg, po measured at 0.5 hrs; assay type: ADME, organism-based; conditions: pancreas and plasma
Kidney = test: Drug uptake in BALB/c mouse kidney at 30 mg/kg, po after 8 hrs; assay type: ADME, organism-based; conditions: in vivo
Mus musculus [19] = test: Toxicity in CD1 nude mouse xenografted with human MIAPaCa2 cells assessed as change in body weight at 25 to 50 mg/kg, po qd administered on day 10 to 25 post tumor inoculation; assay type: organism-based; conditions: in vivo
Mus musculus [20] = test: Toxicity in CD1 nude mouse xenografted with human HCT116 cells assessed as change in body weight at 25 to 50 mg/kg, po qd administered on day 10 to 25 post tumor inoculation; assay type: organism-based; conditions: in vivo
Salmonella typhimurium [21] = test: Mutagenicity in Salmonella typhimurium TA1537 at 50 ug/plate in presence of liver S9 fraction by Ames test; assay type: toxicity; conditions: salmonella enterica subsp. enterica serovar typhimurium
Salmonella typhimurium [22] = test: Mutagenicity in Salmonella typhimurium TA100 at 50 ug/plate in presence of liver S9 fraction by Ames test; assay type: toxicity; conditions: salmonella enterica subsp. enterica serovar typhimurium
Salmonella typhimurium [23] = test: Mutagenicity in Salmonella typhimurium TA1537 at 50 ug/plate in absence of liver S9 fraction by Ames test; assay type: toxicity; conditions: salmonella enterica subsp. enterica serovar typhimurium
Salmonella typhimurium [24] = test: Mutagenicity in Salmonella typhimurium TA98 at 50 ug/plate in absence of liver S9 fraction by Ames test; assay type: toxicity; conditions: salmonella enterica subsp. enterica serovar typhimurium

Chain of CDK1/Cyclin E (P06493 whole entry): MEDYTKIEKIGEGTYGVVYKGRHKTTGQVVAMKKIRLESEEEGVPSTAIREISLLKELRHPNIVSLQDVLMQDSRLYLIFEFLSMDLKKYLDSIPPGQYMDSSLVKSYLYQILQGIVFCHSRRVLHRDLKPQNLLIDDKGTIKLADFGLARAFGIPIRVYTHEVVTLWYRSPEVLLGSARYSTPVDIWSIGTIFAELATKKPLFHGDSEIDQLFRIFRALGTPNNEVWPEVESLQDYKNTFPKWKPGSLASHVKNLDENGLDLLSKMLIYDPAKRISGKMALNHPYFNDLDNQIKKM
Chain of CDK1/Cyclin E (P24864 whole entry, further chain): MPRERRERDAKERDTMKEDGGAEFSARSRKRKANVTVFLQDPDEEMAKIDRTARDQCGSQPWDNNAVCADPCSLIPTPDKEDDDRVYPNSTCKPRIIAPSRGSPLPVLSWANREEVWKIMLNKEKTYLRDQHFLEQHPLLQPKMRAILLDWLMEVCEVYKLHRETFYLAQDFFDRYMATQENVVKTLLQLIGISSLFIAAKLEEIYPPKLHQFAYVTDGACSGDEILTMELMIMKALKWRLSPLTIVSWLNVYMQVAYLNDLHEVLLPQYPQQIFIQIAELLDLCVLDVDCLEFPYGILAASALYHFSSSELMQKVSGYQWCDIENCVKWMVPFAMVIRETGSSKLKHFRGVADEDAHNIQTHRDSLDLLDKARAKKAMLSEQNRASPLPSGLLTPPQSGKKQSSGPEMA
Chain of CDK9/cyclin T1 (O60563 whole entry): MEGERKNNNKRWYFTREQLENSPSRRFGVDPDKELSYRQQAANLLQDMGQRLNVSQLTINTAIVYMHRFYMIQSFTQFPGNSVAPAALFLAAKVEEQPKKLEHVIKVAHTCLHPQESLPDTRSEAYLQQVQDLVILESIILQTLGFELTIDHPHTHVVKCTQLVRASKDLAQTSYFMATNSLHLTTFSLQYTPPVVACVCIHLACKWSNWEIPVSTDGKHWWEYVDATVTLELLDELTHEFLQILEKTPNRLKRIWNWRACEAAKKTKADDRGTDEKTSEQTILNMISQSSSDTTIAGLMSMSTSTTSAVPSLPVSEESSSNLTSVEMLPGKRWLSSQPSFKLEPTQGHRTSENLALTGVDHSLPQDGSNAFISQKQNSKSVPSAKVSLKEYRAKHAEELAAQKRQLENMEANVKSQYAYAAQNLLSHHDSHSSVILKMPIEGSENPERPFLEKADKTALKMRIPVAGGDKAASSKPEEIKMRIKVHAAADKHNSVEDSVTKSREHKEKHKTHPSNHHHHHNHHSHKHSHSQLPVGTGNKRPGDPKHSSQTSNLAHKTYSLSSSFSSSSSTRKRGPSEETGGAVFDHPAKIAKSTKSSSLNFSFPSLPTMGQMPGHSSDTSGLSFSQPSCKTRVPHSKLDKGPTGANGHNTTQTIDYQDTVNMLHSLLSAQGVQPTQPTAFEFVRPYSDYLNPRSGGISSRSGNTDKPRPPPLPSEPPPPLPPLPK
Chain of CDK9/cyclin T1 (P50750 whole entry): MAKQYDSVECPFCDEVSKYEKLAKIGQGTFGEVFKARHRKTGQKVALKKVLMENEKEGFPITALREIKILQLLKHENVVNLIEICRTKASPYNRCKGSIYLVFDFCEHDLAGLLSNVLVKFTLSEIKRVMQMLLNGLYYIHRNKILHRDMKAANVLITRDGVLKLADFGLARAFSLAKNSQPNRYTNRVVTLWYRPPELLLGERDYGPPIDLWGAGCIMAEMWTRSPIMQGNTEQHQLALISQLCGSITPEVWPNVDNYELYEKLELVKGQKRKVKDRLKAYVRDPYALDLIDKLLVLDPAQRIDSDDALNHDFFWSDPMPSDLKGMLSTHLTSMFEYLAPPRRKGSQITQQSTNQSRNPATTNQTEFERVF
Chain of Voltage-gated inwardly rectifying potassium channel KCNH2 (Q12809 whole entry): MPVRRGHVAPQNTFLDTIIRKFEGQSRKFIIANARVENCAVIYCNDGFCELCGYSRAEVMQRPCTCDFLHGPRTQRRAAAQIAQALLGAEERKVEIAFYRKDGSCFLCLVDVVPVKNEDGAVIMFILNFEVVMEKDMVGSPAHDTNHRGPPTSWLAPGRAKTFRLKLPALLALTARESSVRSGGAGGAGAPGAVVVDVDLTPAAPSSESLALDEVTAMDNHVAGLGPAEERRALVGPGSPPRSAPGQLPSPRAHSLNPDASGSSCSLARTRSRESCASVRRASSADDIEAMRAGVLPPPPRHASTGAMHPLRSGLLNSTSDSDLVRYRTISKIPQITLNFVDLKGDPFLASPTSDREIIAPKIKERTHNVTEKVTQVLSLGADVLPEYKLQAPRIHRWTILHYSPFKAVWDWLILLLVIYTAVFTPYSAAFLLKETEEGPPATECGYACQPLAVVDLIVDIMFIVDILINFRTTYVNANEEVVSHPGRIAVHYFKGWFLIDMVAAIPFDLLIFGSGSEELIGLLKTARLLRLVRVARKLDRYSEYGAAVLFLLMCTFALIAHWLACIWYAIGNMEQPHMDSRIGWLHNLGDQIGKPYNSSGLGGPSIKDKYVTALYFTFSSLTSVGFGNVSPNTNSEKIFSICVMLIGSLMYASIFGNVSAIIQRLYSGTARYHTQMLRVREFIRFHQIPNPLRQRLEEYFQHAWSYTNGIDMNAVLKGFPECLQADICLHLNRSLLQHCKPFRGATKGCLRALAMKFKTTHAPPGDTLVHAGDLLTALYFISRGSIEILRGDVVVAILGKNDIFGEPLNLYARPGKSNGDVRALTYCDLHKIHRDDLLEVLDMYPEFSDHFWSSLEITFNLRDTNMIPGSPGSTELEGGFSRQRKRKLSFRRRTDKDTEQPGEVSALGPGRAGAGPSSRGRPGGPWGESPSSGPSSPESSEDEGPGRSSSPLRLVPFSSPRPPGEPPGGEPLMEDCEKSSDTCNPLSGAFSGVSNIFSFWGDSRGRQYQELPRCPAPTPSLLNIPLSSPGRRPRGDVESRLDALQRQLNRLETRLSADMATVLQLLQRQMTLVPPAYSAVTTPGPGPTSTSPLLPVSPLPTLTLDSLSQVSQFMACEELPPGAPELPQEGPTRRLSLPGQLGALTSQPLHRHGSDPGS
Chain of CDK6/cyclin D3 (P30281 whole entry): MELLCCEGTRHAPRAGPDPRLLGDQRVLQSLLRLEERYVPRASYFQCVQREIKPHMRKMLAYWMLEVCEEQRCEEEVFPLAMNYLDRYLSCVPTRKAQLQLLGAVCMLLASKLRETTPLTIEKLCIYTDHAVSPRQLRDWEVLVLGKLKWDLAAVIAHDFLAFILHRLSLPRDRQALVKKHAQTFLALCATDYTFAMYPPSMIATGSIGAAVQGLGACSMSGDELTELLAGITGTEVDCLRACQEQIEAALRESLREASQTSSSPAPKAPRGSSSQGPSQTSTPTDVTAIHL
Chain of CDK6/cyclin D3 (Q00534 whole entry): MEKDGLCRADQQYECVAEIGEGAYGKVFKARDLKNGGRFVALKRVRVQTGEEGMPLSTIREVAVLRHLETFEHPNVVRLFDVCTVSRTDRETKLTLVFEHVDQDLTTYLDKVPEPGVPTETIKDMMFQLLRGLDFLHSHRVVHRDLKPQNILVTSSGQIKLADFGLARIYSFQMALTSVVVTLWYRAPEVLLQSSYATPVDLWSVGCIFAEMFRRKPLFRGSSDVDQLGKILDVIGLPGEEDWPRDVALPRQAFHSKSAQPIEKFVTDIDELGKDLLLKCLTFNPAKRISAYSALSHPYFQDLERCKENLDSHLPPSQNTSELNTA
Chain of Cytochrome P450 2C19 (P33261 whole entry): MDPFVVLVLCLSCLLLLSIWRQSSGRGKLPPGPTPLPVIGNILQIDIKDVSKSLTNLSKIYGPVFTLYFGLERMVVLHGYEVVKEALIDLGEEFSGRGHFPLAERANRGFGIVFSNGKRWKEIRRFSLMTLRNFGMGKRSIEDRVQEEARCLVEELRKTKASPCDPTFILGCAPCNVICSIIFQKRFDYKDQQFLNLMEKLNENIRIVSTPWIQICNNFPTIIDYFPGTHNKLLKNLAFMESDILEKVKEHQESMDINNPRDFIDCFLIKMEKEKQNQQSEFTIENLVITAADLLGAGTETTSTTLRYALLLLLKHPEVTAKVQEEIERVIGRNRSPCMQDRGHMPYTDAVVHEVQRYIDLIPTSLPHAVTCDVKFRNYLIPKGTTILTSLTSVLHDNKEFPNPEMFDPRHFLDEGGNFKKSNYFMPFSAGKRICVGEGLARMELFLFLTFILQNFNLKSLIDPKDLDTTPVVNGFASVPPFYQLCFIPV
Chain of CDK3/Cyclin E (P24864 whole entry): as the sequence (P24864 whole entry, further chain) above
Chain of CDK3/Cyclin E (Q00526 whole entry): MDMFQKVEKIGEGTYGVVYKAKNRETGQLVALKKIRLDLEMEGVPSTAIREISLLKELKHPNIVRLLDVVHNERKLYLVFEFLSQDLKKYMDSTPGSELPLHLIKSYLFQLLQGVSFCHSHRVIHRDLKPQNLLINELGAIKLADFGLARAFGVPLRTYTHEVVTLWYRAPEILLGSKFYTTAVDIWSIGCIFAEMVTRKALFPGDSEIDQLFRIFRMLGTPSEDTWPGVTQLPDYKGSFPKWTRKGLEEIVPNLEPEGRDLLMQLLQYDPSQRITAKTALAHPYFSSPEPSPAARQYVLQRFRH
Chain of Cytochrome P450 3A4 (P08684 whole entry): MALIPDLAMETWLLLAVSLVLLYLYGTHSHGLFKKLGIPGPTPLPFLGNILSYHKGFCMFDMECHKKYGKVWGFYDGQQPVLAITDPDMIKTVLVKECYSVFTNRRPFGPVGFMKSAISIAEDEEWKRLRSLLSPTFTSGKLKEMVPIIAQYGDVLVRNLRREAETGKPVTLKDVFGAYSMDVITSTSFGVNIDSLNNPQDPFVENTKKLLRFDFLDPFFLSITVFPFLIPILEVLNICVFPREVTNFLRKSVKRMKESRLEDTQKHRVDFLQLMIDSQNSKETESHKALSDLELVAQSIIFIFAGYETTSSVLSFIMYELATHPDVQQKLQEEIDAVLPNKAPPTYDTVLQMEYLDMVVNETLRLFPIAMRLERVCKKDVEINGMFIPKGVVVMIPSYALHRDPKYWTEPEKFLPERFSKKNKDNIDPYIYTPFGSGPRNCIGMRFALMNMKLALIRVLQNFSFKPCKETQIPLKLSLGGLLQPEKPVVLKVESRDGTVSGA

CN1CC[C@H](c2c(O)cc(O)c3c(=O)cc(/C=C/c4c(Cl)cccc4Cl)oc23)[C@H](O)C1 gave an inhibition of growth at 10 µM (Caco-2 [1]) of 68%, an IC50 (CDK9/cyclin T1) of 0.0019 µM and a GI50 (Caco-2 [2]) of 7 µM. The IC50 (CDK1/Cyclin E) was 0.0759 µM, the IC50 (CDK3/Cyclin E) was greater than 1 µM and the IC50 (CDK6/cyclin D3) was 0.199 µM. It also gave an inhibition [3] greater than 98%, an inhibition [4] greater than 98% and an IC50 [5] greater than 50 µM. The GI50 (MDA-MB-231) was 4 µM, the GI50 at 48 h [6] was 22 µM and the GI50 (HOP-92) was 3 µM. The Activity (MIA PaCa-2 [7]) was 48%, the Activity (MIA PaCa-2 [8]) was “Dose-dependent effect” and the remaining at 24 h, 120 ug/ml [9] was 81%. It also gave a remaining at 8 h [10] of 94%, an IC50 (Cytochrome P450 2C19) greater than 20 µM and an IC50 (Cytochrome P450 3A4) greater than 20 µM. The half-life at 3 µM [11] was 5.43 h, the half-life [12] was 1.43 h and the half-life [13] was 1.2 h. For the same compound, the Cmax [14] was 0.67 to 1.29 µM, the Vd [15] was 26.2 L/kg and the Cmax [16] was 4.11 µM. For the same compound, the Cmax [17] was 3.62 µM, the Kp at 0.5 h [18] was 5.3 and the Drug uptake (Kidney) was “Active”. For the same compound, the Activity (Mus musculus [19]) was “Non-Toxic”, the Activity (Mus musculus [20]) was “Non-Toxic” and the Activity (Salmonella typhimurium [21]) was “Non-Toxic”. For the same compound, the Activity (Salmonella typhimurium [22]) was “Non-Toxic”, the Activity (Salmonella typhimurium [23]) was “Non-Toxic” and the Activity (Salmonella typhimurium [24]) was “Non-Toxic”.
